Several values for one entry are separate records, joined by “and”; a condition that tells them apart may be missing. Identical values can stand only once.
Key:
human topoisomerase IIα [1] = target: T1, human topoisomerase IIα (Homo sapiens, UniProt P11388); assay: DNA; assay type: biochemical; settings: kDNA decatenation
human topoisomerase IIα [2] = target: T1, human topoisomerase IIα; assay: Inhibition of topoisomerase IIα-mediated DNA cleavage in the presence of Ca2+; assay type: biochemical; settings: Ca2+ in place of Mg2+; 150 nM enzyme; xanthone up to 10 µM
Summary of the method: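 Negatively supercoiled DNA incubated with 150 nM human topoisomerase IIα and test compound. CaCl2 was added to raise baseline enzyme-mediated DNA cleavage. Cleaved DNA was resolved on gels, with controls of DNA without enzyme and enzyme without compound. Cleavage without compound was set to 100%. Gels are representative of 3 experiments, and standard deviations come from 2-3 independent experiments.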

human topoisomerase IIα [3] = target: T1, human topoisomerase IIα; assay: DNA relaxation catalyzed by 150 nM topoisomerase IIα; assay type: biochemical; settings: 10 µM compound
Summary of the method: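 Negatively supercoiled DNA relaxed by 150 nM human topoisomerase IIα with test compound present. Gels show supercoiled DNA without enzyme and enzyme-treated DNA without compound as controls. Each gel is representative of 2-4 independent experiments.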

human topoisomerase IIα [4] = target: T1, human topoisomerase IIα; assay: Competition assay: block of etoposide-enhanced DNA cleavage; assay type: biochemical; settings: 100 µM etoposide; 5-100 µM compound (compound 5 up to 10 µM)
human topoisomerase IIα [5] = target: T1, human topoisomerase IIα; assay: DNA relaxation assay; assay type: biochemical; settings: 3 nM enzyme; for IC50: IC50 for inhibition of DNA relaxation, negatively supercoiled DNA
human topoisomerase IIα [6] = target: T1, human topoisomerase IIα; assay: ATP hydrolysis catalyzed by topoisomerase IIα; assay type: biochemical; settings: up to 50 µM
[7] = Solubility limit noted in the assays; assay type: physicochemical; settings: only used up to 10 µM

T1 sequence (P11388 whole entry): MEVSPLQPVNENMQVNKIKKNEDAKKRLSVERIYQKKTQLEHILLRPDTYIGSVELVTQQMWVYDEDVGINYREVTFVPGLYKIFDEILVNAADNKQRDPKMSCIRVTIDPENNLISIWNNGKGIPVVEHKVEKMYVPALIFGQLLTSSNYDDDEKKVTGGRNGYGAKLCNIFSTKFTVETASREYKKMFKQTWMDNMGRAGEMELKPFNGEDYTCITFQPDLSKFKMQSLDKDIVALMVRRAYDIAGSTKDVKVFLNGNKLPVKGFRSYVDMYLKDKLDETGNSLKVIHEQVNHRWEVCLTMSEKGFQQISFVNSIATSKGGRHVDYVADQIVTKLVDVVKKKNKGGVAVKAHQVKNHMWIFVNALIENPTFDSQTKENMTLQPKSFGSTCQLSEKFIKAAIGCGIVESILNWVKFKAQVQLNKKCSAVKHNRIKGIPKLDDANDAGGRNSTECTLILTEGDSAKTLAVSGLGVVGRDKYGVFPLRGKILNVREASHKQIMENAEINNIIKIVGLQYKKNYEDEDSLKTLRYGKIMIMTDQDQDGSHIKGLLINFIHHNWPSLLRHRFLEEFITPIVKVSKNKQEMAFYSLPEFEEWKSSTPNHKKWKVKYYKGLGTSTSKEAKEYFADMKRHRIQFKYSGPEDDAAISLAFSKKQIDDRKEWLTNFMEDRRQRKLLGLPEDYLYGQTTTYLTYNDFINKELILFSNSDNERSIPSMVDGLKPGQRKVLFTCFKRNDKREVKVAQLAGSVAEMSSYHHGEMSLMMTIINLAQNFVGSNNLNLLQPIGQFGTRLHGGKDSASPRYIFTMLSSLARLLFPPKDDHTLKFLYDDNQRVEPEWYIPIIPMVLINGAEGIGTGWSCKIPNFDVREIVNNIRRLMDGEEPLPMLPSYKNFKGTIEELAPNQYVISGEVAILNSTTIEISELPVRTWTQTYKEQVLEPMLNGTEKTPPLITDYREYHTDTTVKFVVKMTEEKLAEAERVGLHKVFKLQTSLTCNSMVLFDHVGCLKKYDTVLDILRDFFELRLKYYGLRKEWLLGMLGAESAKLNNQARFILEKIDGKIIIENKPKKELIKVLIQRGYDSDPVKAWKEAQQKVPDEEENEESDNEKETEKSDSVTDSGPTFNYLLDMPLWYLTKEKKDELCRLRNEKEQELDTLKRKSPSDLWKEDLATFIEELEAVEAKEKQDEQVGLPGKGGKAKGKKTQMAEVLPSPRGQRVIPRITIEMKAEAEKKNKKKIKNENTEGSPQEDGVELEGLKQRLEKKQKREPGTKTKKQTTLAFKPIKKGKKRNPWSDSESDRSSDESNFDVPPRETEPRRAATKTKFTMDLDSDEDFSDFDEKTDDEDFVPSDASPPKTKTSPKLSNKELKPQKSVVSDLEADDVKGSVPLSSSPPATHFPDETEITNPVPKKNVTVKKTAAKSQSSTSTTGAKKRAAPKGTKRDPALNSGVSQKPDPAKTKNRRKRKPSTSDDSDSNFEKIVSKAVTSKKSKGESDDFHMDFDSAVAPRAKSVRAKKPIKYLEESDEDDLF

order of potency in decatenation assay (human topoisomerase IIα [1])	inhibition of enzyme-mediated DNA cleavage (human topoisomerase IIα [2])	inhibition of DNA relaxation by 150 nM enzyme (human topoisomerase IIα [3])	ability to block DNA cleavage enhancement by etoposide (human topoisomerase IIα [4])	IC50 (human topoisomerase IIα [5])	inhibition of ATP hydrolysis in the absence of DNA (human topoisomerase IIα [6])	solubility in assay [7]	ability to inhibit DNA relaxation at 10 µM (human topoisomerase IIα [5]; 10 µM)	SMILES
much more potent than compound 6	do not inhibit the DNA cleavage step	complete (or near complete) inhibition	competed with etoposide					Cl.Cl.NCCCNCC(O)COc1cc(O)c2c(=O)c3ccccc3oc2c1 (stereo not drawn) [compound 2]
much more potent than compound 6	do not inhibit the DNA cleavage step	complete (or near complete) inhibition	competed with etoposide	2.5 to 5 µM and < 5 µM	no inhibition was observed			NCCCCNCCCNCC(O)COc1cc(O)c2c(=O)c3ccccc3oc2c1.O=C(O)C(F)(F)F.O=C(O)C(F)(F)F.O=C(O)C(F)(F)F (stereo not drawn) [compound 4]
much more potent than compound 6	do not inhibit the DNA cleavage step	complete (or near complete) inhibition	competed with etoposide	~1 µM and < 5 µM		solubility issues		Cl.Cl.Cl.Cl.NCCCNCCCCNCCCNCC(O)COc1cc(O)c2c(=O)c3ccccc3oc2c1 (stereo not drawn) [compound 5]
		no ability to inhibit DNA relaxation					no ability to inhibit DNA relaxation	O=c1c2ccccc2oc2cc(O)cc(O)c12 [compound 6, 1,3-dyhydroxy-9h-xanthen-9-one]

Reference: article PMC5623067 (Bioorganic & medicinal chemistry letters, 2017)
